STAT3 inh = inhibitors of IL-6 induced STAT3 signaling. U3A cells, IL-6 STAT3-luciferase reporter, luminescence; host cell line lacks STAT1. inhibition, % at 5.5 µM. 190,000 tested, 0.89% active. AID 862;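 active = inhibition above the mean inhibition across all screened compounds plus 3 SD, cut at about 44% in these data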
STAT1 blocker = STAT1 signaling inhibition | inhibition, % at 5.5 µM | 200,000 tested, 0.35% active | NIH 3T3 STAT1-luciferase reporter, IFN-gamma, luminescence;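 active = inhibition above a set limit, the mean inhibition across all tested compounds plus 3 SD, cut at about 34% in these data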
NF-kB expr up = raises NF-kB expression in human neuronal cells; NF-kB reporter expression; active compounds read high; fold change at 12.5 µM; 190,000 tested, 1.6% active; AID 1239; in the data active = fold change above about 3.3
STAT1 activator = STAT1 signaling activation | NIH 3T3 STAT1-luciferase reporter, IFN-gamma, luminescence; 100% = IFN-gamma alone, no compound | activation (% of control), % at 5.5 µM | 200,000 tested, 2.6% active | AID 932;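 active = activation above the screen-wide mean activation plus 3 SD, cut at about 130% in these data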
APP 5'UTR act = activates APP 5'UTR luciferase reporter | SH-SY5Y APP 5'UTR luciferase reporter, luminescence; zero percent = DMSO vehicle wells | activation, % at 2 µM | 190,000 tested, 1% active | AID 1276;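 active = activation above a set limit, based on mean plus 3 SD of controls, cut at about 140% in these data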
STAT3 activator = increases IL-6 driven STAT3 reporter signal | U3A cells, IL-6 STAT3-luciferase reporter, luminescence; 100% = signal with IL-6 EC80 alone | activation (% of control), % at 5.6 µM | 190,000 tested, 0.91% active;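 active = activation above the screen-wide mean of compound activation plus 3 SD, cut at about 130% in these data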
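Test system: Human STAT1-deficient U3A cells with stable STAT3-luciferase reporter | Also added: Interleukin-6, 33 ng/mL | Timing: Compound pre-incubation 1 h before IL-6, then 6 h stimulation at 37 °C | Technique: Luciferase reporter luminescence | Read-out: Percent of IL-6-only median luminescence | Benchmarks: IL-6-only wells as 100% reference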
Large screens that a line does not name were inactive. Most compounds without a hit are left out; they make up all but 5.1% or so of the library.

N/C(=N\OC(=O)c1ccc(Cl)cc1Cl)c1ccc(Cl)cc1	none
CCC(=O)Nc1cccc(C(=O)/C=C/c2ccccc2)c1	NF-kB expr up 8.75
Oc1ccc(/C=N/NC(=S)Nc2cccnc2)cc1O	none
O=C(O)c1ccc2c(c1)C(=O)N(c1cccc(-c3nc4ccccc4s3)c1)C2=O	STAT1 activator 130
O=C(Nc1ccc2c(c1)OCO2)c1cnn2cccnc12	STAT1 activator 130
CCOc1ccc2nc(SCC(=O)N(C)C)[nH]c2c1	STAT1 activator 133
O=C(Nc1ccc2ccccc2c1)c1cnccn1	NF-kB expr up 6.5, APP 5'UTR act 157
O=S1(=O)Cc2cc3ccccc3cc2C1	none
Cc1cc(Br)ccc1OCC(=O)N1CCCCCC1	none
Cc1nc([N+](=O)[O-])c(Br)n1CC(=O)c1ccc(Cl)cc1	none
COc1ccc(OC)c(C(=O)c2oc3ccccc3c2NC(C)=O)c1	none
COCCn1c(C)cc(C(=O)COC(=O)c2ccccc2Br)c1C	STAT3 inh 85, STAT1 blocker 86
CC1CC(C)CN(C(=O)Cn2cc(C=O)c3ccccc32)C1 (configuration not stated)	none
NC(=O)NNC1=Nc2cccc3cccc1c23	none
COc1ccc2[nH]c3c(=O)n4c(nc3c2c1)SCC4	none
COc1ccc2oc(=O)c(C(=O)OCC(=O)c3ccc([N+](=O)[O-])cc3)cc2c1	none
CN1CCN(NC(=S)NC2CCCC2)CC1	none
Cc1cc2nc(-c3ccc(SCC(=O)Nc4ccc5c(c4)OCCO5)nc3)[nH]c2cc1C	APP 5'UTR act 180
CCOc1ccc2ccccc2c1CNCCN1CCOCC1	NF-kB expr up 7.7
Cn1c(O)c(C2=c3ccccc3=NC2=O)sc1=Nc1ccc(Cl)cc1	NF-kB expr up 5.2
COc1cc(SC)ccc1C(=O)Nc1cccc(C)n1	STAT1 activator 143.8, APP 5'UTR act 243.6
Cc1ccc(-c2ccnc3nc(-n4cccc4)nn23)o1	none
COc1cc2nc(=S)n(CCCN3CCOCC3)c(N)c2cc1OC	none
O=C(Nc1nnc(-c2ccccc2F)s1)C1CCCO1 (configuration not stated)	STAT1 activator 141
S=C1NC[C@H](c2ccccc2)N1CC1CCCCC1	none (no result: STAT3 inh, STAT3 activator)
CCCOc1ccc(/C=N/Nc2ccccn2)cc1OC	STAT1 activator 147.7
CCCCSc1nc2c(cnn2-c2ccccc2)c(=O)n1N	NF-kB expr up 4.7, STAT1 activator 141, APP 5'UTR act 168
O=C1Nc2ccc(Br)cc2C1=Nc1ccc(-c2nnc3n2CCCCC3)cc1	none
CCC(=O)Nc1cccc(C(=O)/C=C/c2cccs2)c1	none
COc1ccc(/C=C/C(=O)NC2=NCCS2)cc1OC	STAT1 activator 132.1
Cc1cc(C(=O)NCCC(c2ccccc2)c2ccccc2)c(C)o1	none
O=C(Nc1nnc(Cc2ccc(Cl)cc2)s1)C1CCCO1 (configuration not stated)	none
Cc1nnc2n(c1=O)N=C(c1ccc(Cl)cc1)CS2	STAT1 activator 132
COc1ccc(S(=O)(=O)N(C)C)cc1NC(=O)Cc1c[nH]c2ccccc12	STAT3 activator 133
CCN(CC)CCCN1CC(O)=C(c2nc3ccccc3s2)C1=N	none
COc1ccc(-c2nc(NC(=O)c3[nH]c(C)c(C(C)=O)c3C)sc2C)cc1	none
CC(C)Cn1c(CN2CCCCC2C)nc2c1c(=O)n(C)c(=O)n2C (configuration not stated)	none
CCOC(=O)Cn1cncc1-c1ccc([N+](=O)[O-])cc1	STAT1 activator 130
CNC(=S)Nc1ccc(-c2nc3ccc(C)cc3s2)cc1	STAT3 inh 47, APP 5'UTR act 172 (no result: NF-kB expr up)
COc1ccc(/C=C/C(=O)N(C)Cc2cccs2)cc1S(=O)(=O)N1CCOCC1	none
Cc1ccc2nc(-c3ccc(NC(=S)NCCC(C)C)cc3)sc2c1	none (no result: NF-kB expr up)
Cc1cc(Nc2ncc(Cl)cc2Cl)n(-c2ccccc2C)n1	none
O=C(O)c1ccc(/C=C/c2ccc3cccc(O)c3n2)cc1	none
O=C(NC1CC1)c1cc2c(F)cccc2s1	none
O=C(N/N=C/C(Cl)=C/c1ccccc1)c1ccccn1	NF-kB expr up 4.3
COc1cccc(NCc2ccc([N+](=O)[O-])s2)c1	none
Cn1c(=NC(=O)COc2ccccc2)sc2ccccc21	NF-kB expr up 3.6, STAT1 activator 148
O=C(c1ccc(N2CCOCC2)cc1)c1cccs1	NF-kB expr up 5.1, STAT1 activator 141
CN(C)c1ccc(/C=C/c2ccc3c4ccccc4ccc3[n+]2-c2ccccc2)cc1	STAT3 inh 81, STAT1 blocker 46
CN(c1ccc(C(=O)NCCc2ccccc2)cc1)S(C)(=O)=O	STAT1 activator 141
O=C(NCCCN1CCOCC1)/C(=C/c1cccnc1)NC(=O)c1ccccc1	none
CC(C)(C)c1ccc(/C=N/NC(=O)c2ccccn2)cc1	STAT3 inh 68.3, STAT1 blocker 42.7, APP 5'UTR act 167.6
COC(=O)C1=C(CN2CCc3ccccc32)NC(=O)NC1c1cc(C)ccc1C (configuration not stated)	none
O=C(Nc1ccccn1)Nc1cccs1	STAT1 activator 132
N/C(=N\OC(=O)c1ccc(Cl)cc1Cl)c1ccccn1	STAT3 inh 86, STAT1 blocker 89
Oc1ccccc1-c1cc(-c2ccco2)[nH]n1	NF-kB expr up 3.9
N#C/C(=N\Nc1ccccc1F)C(=N)N1CCCCC1	NF-kB expr up 4, STAT1 activator 148
Cc1ccc2sc(-c3ccc(NC(=O)CCN4C(=O)c5ccccc5C4=O)cc3)nc2c1	STAT1 activator 150, APP 5'UTR act 162
O=C(CSCc1ccccc1Cl)Nc1ccc2c(c1)OCCO2	APP 5'UTR act 137
Cc1cccnc1CN1CCN(C(=O)c2cc(COc3ccc4ncccc4c3)on2)CC1	STAT3 inh 45.7, STAT1 blocker 35.6
O=C1CN(c2nc(-c3cccnc3)nc3sc4c(c23)CCCC4)CCN1	none
COC(=O)c1ccccc1NC(=O)Nc1ccc(Br)cn1	none
CN(C)c1ccc(N=c2sc3ccccc3n2C)cc1	NF-kB expr up 4.6, STAT1 activator 138
C=CCOC(=O)/C(=C\c1ccccc1)NC(=O)c1ccc(C)cc1	STAT1 activator 132.3
C=CCOc1ccccc1CNc1cccc(F)c1	none
CCOc1ccc(N2C(=O)C3C(c4ccccc4F)NN(C(=O)c4ccc(C)cc4)C3C2=O)cc1 (configuration not stated)	none

Source: PubChem (several laboratories)
